Test results taken from ChEMBL document CHEMBL4689842, “EUbOPEN Chemogenomics Library wave 1” (2021).
Where “and” joins values, the source holds several entries; their conditions need not be identical. Equal values may be shown once.

How the values were obtained:
Type in all cases: toxicity, cell-based
[1] = system: HEK-293T; assay: Multiplex assay against HEK293T; conditions: human, 24 h, 10 µM, compound concentration 10 uM, replicate 2;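 on Population Tubulin-Different-Phenotype (%): share of the cells with healthy nuclei that show this phenotype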
Method in brief: (§1)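 Cells were classed with CellPathfinder machine-learning gating, first as Hoechst high-intensity objects or normal cells, then (normal cells) as healthy, pyknosed or fragmented nuclei, and finally (pyknosed cells) as mitotic or apoptotic. Staining of live cells at seeding used Hoechst33342, BioTracker Green Microtubule Cytoskeleton Dye, MitoTracker Red and Annexin V Alexa Fluor 680, with imaging on a CQ1 microscope at 37°C and 5% CO2 after compound addition. Tubulin, mitochondrial-mass and membrane-permeability phenotypes are per cents of healthy-nucleus cells.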

[2] = system: Fibroblast; assay: Incucyte cell viability with human fibroblast; conditions: 10 µM, compound concentration 10 uM; further: filed as whole numbers so only -1 and 0 and 1 occur
[3] = system: U2OS; assay: Incucyte cell viability with U2OS; conditions: human, 10 µM, compound concentration 10 uM; further: filed as whole numbers so only -1 and 0 and 1 occur
[4] = system: U2OS; assay: Multiplex assay against U2OS; conditions: human, 10 µM, compound concentration 10 uM; method in brief: as §1
[5] = 0 h, replicate number 2, timepoint 0 hours
[6] = 6 h, replicate number 1, timepoint 6 hours
[7] = 12 h, replicate number 1, timepoint 12 hours
[8] = 12 h, replicate number 2, timepoint 12 hours
[9] = 18 h, replicate number 1, timepoint 18 hours
[10] = 18 h, replicate number 2, timepoint 18 hours
[11] = 24 h, replicate number 1, timepoint 24 hours
[12] = 24 h, replicate number 2, timepoint 24 hours

`Cc1c(Oc2ccc(F)cc2)c(OC(C)C)nn1-c1ccc(C2CC2)cn1` [IPP/CNRS-A019] was tested, and the “Population Apoptotic (%)” value [1] was 9% and 6%, the “Population Fragmented Nuclei (%)” value [1] was 19% and 8% and the “Population Healthy Nuclei (%)” value [1] was 78% and 89%. For the same compound, the “Population Hoechst High Intensity Objects (%)” value [1] was 2%, the “Population Membrane Permeable-Phenotype (%)” value [1] was 2% and the “Population Mitotic Cells (%)” value [1] was 90% and 93%. The “Population Normal (%)” value [1] was 97%, the “Population Pyknosed Nuclei (%)” value [1] was 2% and 1% and the “Population Tubulin-Different-Phenotype (%)” value [1] was 20%. For the same compound, the “Total Cell Count” value [1] was 2108 and 1925, the “Growth Rate” value [2, 5] was 0 and the “Growth Rate” value [2, 6] was 0. The “Growth Rate” value [2, 7] was 0, the “Growth Rate” value [2, 8] was 1 and the “Growth Rate” value [2, 9] was 0. For the same compound, the “Growth Rate” value [2, 10] was 1, the “Growth Rate” value [2, 11] was 0 and the “Growth Rate” value [2, 12] was 1. For the same compound, the “Growth Rate” value [3, 5] was 0, the “Growth Rate” value [3, 6] was 1 and the “Growth Rate” value ([3]; 6 h, replicate number 2, timepoint 6 hours) was 0. The “Growth Rate” value [3, 7] was 1, the “Growth Rate” value [3, 8] was 0 and the “Growth Rate” value [3, 9] was 1. The “Growth Rate” value [3, 10] was 0, the “Growth Rate” value [3, 11] was 1 and the “Growth Rate” value [3, 12] was 0. The “Population Apoptotic (%)” value ([4]; 12 h, replicate 1) was 23% and 20%, the “Population Fragmented Nuclei (%)” value ([4]; 12 h, replicate 1) was 3% and the “Population Healthy Nuclei (%)” value ([4]; 12 h, replicate 1) was 88%. For the same compound, the “Population Hoechst High Intensity Objects (%)” value ([4]; 12 h, replicate 1) was 2% and 3%, the “Population Membrane Permeable-Phenotype (%)” value ([4]; 12 h, replicate 1) was 12% and 11% and the “Population Mitochondria Different-Phenotype (%)” value ([4]; 12 h, replicate 1) was 11% and 23%. The “Population Mitotic Cells (%)” value ([4]; 12 h, replicate 1) was 76% and 80%, the “Population Normal (%)” value ([4]; 12 h, replicate 1) was 97% and 96% and the “Population Pyknosed Nuclei (%)” value ([4]; 12 h, replicate 1) was 7% and 6%. For the same compound, the “Population Tubulin-Different-Phenotype (%)” value ([4]; 12 h, replicate 1) was 14% and 25%, the “Total Cell Count” value ([4]; 12 h, replicate 1) was 250 and 141 and the “Population Apoptotic (%)” value ([4]; 12 h, replicate 2) was 50% and 33%. For the same compound, the “Population Fragmented Nuclei (%)” value ([4]; 12 h, replicate 2) was 5% and 8%, the “Population Healthy Nuclei (%)” value ([4]; 12 h, replicate 2) was 90% and 87% and the “Population Hoechst High Intensity Objects (%)” value ([4]; 12 h, replicate 2) was 11% and 13%. For the same compound, the “Population Membrane Permeable-Phenotype (%)” value ([4]; 12 h, replicate 2) was 15% and 7%, the “Population Mitochondria Different-Phenotype (%)” value ([4]; 12 h, replicate 2) was 21% and 25% and the “Population Mitotic Cells (%)” value ([4]; 12 h, replicate 2) was 50% and 66%. For the same compound, the “Population Normal (%)” value ([4]; 12 h, replicate 2) was 88% and 86%, the “Population Pyknosed Nuclei (%)” value ([4]; 12 h, replicate 2) was 4% and the “Population Tubulin-Different-Phenotype (%)” value ([4]; 12 h, replicate 2) was 19% and 24%. The “Total Cell Count” value ([4]; 12 h, replicate 2) was 152 and 113, the “Population Apoptotic (%)” value ([4]; 24 h, replicate 1) was 42% and 34% and the “Population Fragmented Nuclei (%)” value ([4]; 24 h, replicate 1) was 2% and 3%. For the same compound, the “Population Healthy Nuclei (%)” value ([4]; 24 h, replicate 1) was 93% and 90%, the “Population Hoechst High Intensity Objects (%)” value ([4]; 24 h, replicate 1) was 2% and 1% and the “Population Membrane Permeable-Phenotype (%)” value ([4]; 24 h, replicate 1) was 8% and 7%. For the same compound, the “Population Mitochondria Different-Phenotype (%)” value ([4]; 24 h, replicate 1) was 9%, the “Population Mitotic Cells (%)” value ([4]; 24 h, replicate 1) was 57% and 65% and the “Population Normal (%)” value ([4]; 24 h, replicate 1) was 97% and 98%. For the same compound, the “Population Pyknosed Nuclei (%)” value ([4]; 24 h, replicate 1) was 5%, the “Population Tubulin-Different-Phenotype (%)” value ([4]; 24 h, replicate 1) was 25% and 18% and the “Total Cell Count” value ([4]; 24 h, replicate 1) was 149 and 352. For the same compound, the “Population Fragmented Nuclei (%)” value ([4]; 24 h, replicate 2) was 8% and 7%, the “Population Healthy Nuclei (%)” value ([4]; 24 h, replicate 2) was 87% and 85% and the “Population Hoechst High Intensity Objects (%)” value ([4]; 24 h, replicate 2) was 4% and 5%. The “Population Membrane Permeable-Phenotype (%)” value ([4]; 24 h, replicate 2) was 15% and 9%, the “Population Mitochondria Different-Phenotype (%)” value ([4]; 24 h, replicate 2) was 24% and 37% and the “Population Normal (%)” value ([4]; 24 h, replicate 2) was 95% and 94%. For the same compound, the “Population Pyknosed Nuclei (%)” value ([4]; 24 h, replicate 2) was 4% and 6%, the “Population Tubulin-Different-Phenotype (%)” value ([4]; 24 h, replicate 2) was 16% and 24% and the “Total Cell Count” value ([4]; 24 h, replicate 2) was 184 and 121.
